The values that follow come from paper PMC5110259 (Clinical cancer drugs, 2016).

A short description of data set [1]: DNS cytotoxicity assay. The class given is cell-based. To be noted: human, CEM cells vs Hs-27 cells. Summed up: (§1)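 Suspension cells plated at 10,000/well and exposed 20 h (footnote: 24 h) to graded concentrations in 1% v/v DMSO. Hoechst 33342/PI (1 μg/ml each) added for the final hour, then 3x3-field imaging. Dead cells were double-stained nuclei, DMSO background subtracted. CC50 by linear regression, triplicate. SCI = CC50 non-cancerous / CC50 cancer, using Hs-27 in the table and Hs-27, MCF-10A and CCD-112CoN for Jurkat.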

For the next data set, the system named is CEM. The data set is described as follows: DNS cytotoxicity assay. The class given is cell-based. As to conditions: Homo sapiens, CCRF-CEM, 24 h, read-out: Cytotoxic concentration 50% (CC50). Summed up: as §1
Data set [2] is described as follows: DNS cytotoxicity assay. Format: cell-based. As to conditions: human. Summed up:
as §1

Another data set concerns Jurkat. The data set is described as follows: DNS cytotoxicity assay. To be noted: Homo sapiens, Jurkat, 24 h, read-out: Cytotoxic concentration 50% (CC50). The class given is cell-based. Summed up:
as §1

A short description of data set [3]: DNS cytotoxicity assay. Format: cell-based. As to conditions: human, Nalm 6 cells vs Hs-27 cells. Put shortly: as §1
Another data set deals with Nalm 6. The data set is described as follows: DNS cytotoxicity assay. The class given is cell-based. To be noted: Homo sapiens, NALM-6, 24 h, read-out: Cytotoxic concentration 50% (CC50). Summed up:
as §1

Data set [4] in a line: DNS cytotoxicity assay. Format: cell-based. To be noted: human, Ramos cells vs Hs-27 cells. Summed up: as §1
A further data set concerns Ramos. Kind of data set: DNS cytotoxicity assay. Format: cell-based. To be noted: Homo sapiens, Ramos, 24 h, read-out: Cytotoxic concentration 50% (CC50). Put shortly:
as §1

Data set [5] can be described thus: DNS cytotoxicity assay. Format: cell-based. As to conditions: human, CCD-112CoN non-cancerous colon fibroblasts. Summed up:
(§2)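 DNS imaging assay. Adherent cells seeded at 5,000/well, incubated 20 h (table footnote says 24 h) with several compound concentrations in 1% v/v DMSO final. Hoechst 33342 and PI (1 μg/ml each, final) added 1 h before imaging 3x3 fields at 20x. Dead cells = Hoechst/PI co-localized nuclei. Values corrected by subtracting the mean % dead of six DMSO wells. CC50 by linear regression, triplicate.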

Data set [6] can be described thus: DNS cytotoxicity assay. Format: cell-based. As to conditions: human, Hs-27 non-cancerous foreskin fibroblasts. Put shortly:
as §2

A short description of data set [7]: DNS cytotoxicity assay. As to conditions: human, MCF-10A non-cancerous mammary epithelial cells. Format: cell-based. Summed up: as §2
The test system of data set [8] is Jurkat cells. Kind of data set: Apoptosis assay via annexin V-FITC/PI staining, Jurkat. The class given is cell-based, human. As to conditions: 24 h; for apoptosis (phosphatidylserine externalization, annexin V-FITC positive cells): 1 μM, flow cytometry. Summed up: (§3)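 Annexin V-FITC/PI co-staining read by flow cytometry after 24 h exposure. Excitation was at 488 nm, with FITC read on FL1 and PI on FL2. Cells that were PI-positive but annexin-negative were scored as necrotic. Controls were untreated cells, 1% v/v DMSO, 300 μM H2O2, and curcumin and EF-24 at 1 μM. Triplicates; compared with curcumin by Student's t-test.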

For another data set, the system named is Nalm-6 cells. The data set is described as follows: Apoptosis assay via annexin V-FITC/PI staining, Nalm-6. The class given is cell-based, human. To be noted: 24 h; for apoptosis (phosphatidylserine externalization, annexin V-FITC positive cells): 1 μM, flow cytometry. Summed up:
as §3

In data set [9] the test system is Jurkat cells. The data set is described as follows: Mitochondrial membrane potential assay. Format: cell-based, human. As to conditions: 1 μM, 7 h, JC-1, flow cytometry. Summed up:
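Jurkat at 3x10^4 cells per mL per well (24-well) exposed 7 h to 1 μM. JC-1 then added, 30 min at 37 °C, followed by flow cytometry of ~10,000 events. 50 μM CCCP served as depolarization control, with 1% DMSO and untreated controls. Triplicates, t-test vs DMSO.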

Data set [10] has as its system caspase-3/7 in Jurkat cells. The data set is described as follows: Caspase-3/7 activity assay. Format: cell-based, human. To be noted: 1 μM, 20 h, NucView 488, flow cytometry. Put shortly:
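Jurkat seeded at 100 cells/μL (24-well) and treated 20 h with 1 μM. Active caspase-3/7 detected in live cells with the NucView 488 fluorogenic substrate by flow cytometry, ~10,000 events per sample. Positive controls were 2 μg/ml camptothecin and 10 μM curcumin, plus DMSO and untreated controls. Triplicates, t-test vs DMSO.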

The test system of data set [11] is leukemia and lymphoma neoplasms. Kind of data set: DNS cytotoxicity screen at 1 μM, leukemia/lymphoma panel. Format: cell-based. As to conditions: human leukemia/lymphoma cell lines.
In data set [12] the test system is non-malignant MCF-10A and Hs-27 cell lines. The data set is described as follows: DNS cytotoxicity screen at 1 μM, non-malignant cells. Format: cell-based. As to conditions: 20 h. Put shortly:
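Single-concentration DNS screen: 1 μM in 1% v/v DMSO for 20 h. Hoechst 33342 and PI (1 μg/ml each) added 1 h before automated imaging. Percent dead was calculated from co-stained nuclei out of total nuclei per well. Controls were 300 μM H2O2, 1% DMSO and untreated wells. Run in triplicate and shown as heat map.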

Some results are limits rather than exact numbers.

Consider `CCN(CC)CCOc1ccc(C(=O)Oc2ccc(C=C3CN(C)CC(=Cc4ccc(OC(=O)c5ccc(OCCN(CC)CC)cc5)cc4)C3=O)cc2)cc1` [Compound 1, 3,5-bis{4-[4-(2-diethylaminoethoxy)phenylcarbonyloxy]benzylidene}-1-methyl-4-piperidone], for which the selectivity ratio at 20 h was 8.1 in “DNS cytotoxicity assay [1]”; > 10 in the data set “DNS cytotoxicity assay [2]”; 10.9 in the data set “DNS cytotoxicity assay [2]” (Jurkat cells vs CCD-112CoN cells); 11.1 in “DNS cytotoxicity assay [2]” (Jurkat cells vs Hs-27 cells); 36.3 in the data set “DNS cytotoxicity assay [2]” (Jurkat cells vs MCF-10A cells); 5.6 in “DNS cytotoxicity assay [3]”. In addition, the selectivity ratio at 20 h in “DNS cytotoxicity assay [4]” was 6.7. The CC50 with CEM was 0.59 ± 0.03 µM; in the data set with Jurkat, 0.43 ± 0.02 µM; in the data set on Nalm 6, 0.86 ± 0.03 µM; with Ramos, 0.71 ± 0.01 µM. Moreover, the CC50 at 24 h in the data set “DNS cytotoxicity assay [5]” worked out at 4.68 ± 0.83 µM; in the data set “DNS cytotoxicity assay [6]” it was 4.78 ± 0.03 µM; in the data set “DNS cytotoxicity assay [7]”, 15.6 ± 0.14 µM. For the same compound, the “apoptosis (phosphatidylserine externalization, annexin V-FITC positive cells)” value with Jurkat cells [8] was ~ 70%; in the data set with Nalm-6 cells it was ~ 50%. The results for the “apoptotic activity as compared with curcumin” value in the data set with Jurkat cells [8] (both compounds at 1 μM) and in the data set on Nalm-6 cells (both compounds at 1 μM) were 10 fold and 22.3 fold, respectively. In the data set on Jurkat cells [9], the mitochondrial depolarization was ~ 80%. For the same compound, the “caspase-3/7 activation (active caspase 3/7-positive cells)” value in [10] is listed as > 90%. In addition, the “in vitro cytotoxic concentration compared with curcumin” value in data set [11] is on record as “approximately ten times more effective than curcumin”. For the same compound, the “toxicity to non-malignant cell lines (heat map)” value in [12] is listed as “low toxicity”.

Consider `COc1cc(/C=C/C(=O)CC(=O)/C=C/c2ccc(O)c(OC)c2)ccc1O` [Curcumin, reference compound], for which the selectivity ratio at 20 h in the data set “DNS cytotoxicity assay [1]” was 1.4; in the data set “DNS cytotoxicity assay [2]” (Jurkat cells vs Hs-27 cells) it was 1.4; in “DNS cytotoxicity assay [3]” it was 1.4; in “DNS cytotoxicity assay [4]”, 1.7. The CC50 is 10.6 ± 0.06 µM in the data set with CEM, 10.86 ± 0.04 µM with Jurkat, 11 ± 0.2 µM with Nalm 6 and 9.25 ± 0.37 µM in the data set with Ramos. Further, the CC50 at 24 h amounted to 15.8 ± 0.13 µM in the data set “DNS cytotoxicity assay [5]”, 15.3 ± 0.38 µM in “DNS cytotoxicity assay [6]” and 14.1 ± 0.66 µM in the data set “DNS cytotoxicity assay [7]”. The “apoptosis (phosphatidylserine externalization, annexin V-FITC positive cells)” value in the data set on Jurkat cells [8] and in the data set on Nalm-6 cells was “did not induce significant PS externalization” throughout.
